A selection: hits, their analogues and other compounds. The true share with any hit is near 2.2%.
LMPTP block: LMPTP (human) inhibition | P24666 | recombinant LMPTP-A, OMFP fluorogenic substrate, fluorescence intensity | 360,000 tested, 0.22% active | inhibition, % at 20 µM;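 active = compounds that cut the enzyme signal by at least half of the control window in the single-dose screen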;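 note: plate controls were DMSO wells with enzyme plus substrate for no effect and substrate without enzyme for full effect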
Target sequence (P24666 whole entry, looked up): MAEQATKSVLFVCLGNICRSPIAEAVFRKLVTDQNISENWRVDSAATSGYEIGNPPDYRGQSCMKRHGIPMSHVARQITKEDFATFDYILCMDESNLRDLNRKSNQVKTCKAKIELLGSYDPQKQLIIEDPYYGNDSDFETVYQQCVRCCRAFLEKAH
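material = LMPTP-A | quantity = 0.625 nM enzyme | reagent = OMFP substrate, 400 µM final | buffer or medium = Bis-Tris pH 6.0, DTT, detergent | detection = endpoint fluorescence intensity from OMFP dephosphorylation | dosing = single 20 µM dose | read-out basis = % inhibition relative to no-enzyme and uninhibited control wells | control set = no-enzyme and uninhibited controls | timing = 50 min at room temperature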
GRK2 aptamer HTS: blocks RNA aptamer binding to human GRK2. 330,000 tested, 0.59% active. bead flow cytometry, FAM-aptamer displacement from GRK2. P25098. inhibition of aptamer binding, % at 10 µM;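 active = inhibition of aptamer binding above 40%, roughly 3 SD of noise, on plates passing a quality check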;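 note: median bead fluorescence of bound FAM aptamer so fluorescent compounds give negative values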
Scp1 inh: Scp-1 (human) phosphatase inhibition; Q9GZU7; Recombinant Scp1, phosphopeptide, malachite green phosphate absorbance; inhibition, % at 20 µM; 340,000 tested, 0.88% active; AID 493091;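 active = inhibition above about 50% at 20 µM, limit read from the data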;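 note: plate controls were DMSO wells with enzyme for no effect and wells lacking enzyme for full effect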
Target sequence (Q9GZU7 76-261 limits assumed): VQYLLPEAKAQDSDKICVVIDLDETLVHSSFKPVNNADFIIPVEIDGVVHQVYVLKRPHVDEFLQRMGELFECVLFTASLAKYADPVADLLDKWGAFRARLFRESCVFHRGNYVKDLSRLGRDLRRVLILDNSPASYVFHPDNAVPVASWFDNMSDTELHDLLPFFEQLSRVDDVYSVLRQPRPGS
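System: truncated SCP-1 phosphatase (76-261aa); medium: Tris acetate buffer pH 5.5 with MgCl2 and Tween-20; incubation: 45 min room-temperature reaction, 5 min colour, 30 min stabiliser; compound: single 20 µM dose, 1% DMSO; reagent: Phosphorylated 17-residue peptide substrate; read-out: % inhibition at 20 µM; technique: colorimetric free-phosphate detection, absorbance 630 nm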
STEP inh: blocks human striatal-enriched tyrosine phosphatase; recombinant STEP, OMFP fluorogenic substrate, fluorescence; inhibition, % at 20 µM; 360,000 tested, 0.25% active; AID 588621;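 active = inhibition at 20 µM, scaled per plate between control wells, above about 37%, limit read from the data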;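 note: 0% = DMSO with enzyme and substrate and 100% = substrate only without enzyme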
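System: isolated STEP enzyme; schedule: 20 min enzyme reaction at room temperature, protected from light; medium: Bis-Tris buffer pH 6.0, 2.5 mM DTT, 0.005% Tween 20; signal: fluorescence, 480/540 nm; dosing: single compound dose of 20 µM, 1% DMSO final; also added: OMFP substrate, 25 µM final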
SUMO1-SIM PPI: modulators of human SUMO1-mediated protein-protein interactions; P63165; SUMO1 binding to a labelled peptide, TR-FRET, 1 h; inhibition, % at 20 µM; 360,000 tested, 0.33% active; AID 602429; in the data active = inhibition above about 37%
Target sequence (P63165 whole entry, looked up): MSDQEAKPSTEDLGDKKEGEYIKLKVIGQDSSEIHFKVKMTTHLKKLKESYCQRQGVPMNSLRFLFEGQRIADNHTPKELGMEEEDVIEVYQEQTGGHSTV
DNMT1 inh: inhibitors of human DNMT1; P26358; DNMT1 molecular beacon, Hinp1I cleavage, fluorescence; inhibition (reported as % activation of signal), % at 10 µM; 360,000 tested, 0.83% active; AID 588458; in the data active = inhibition above about 50%
Active calls of the source: *; nt = no result shown.

SMILES	LMPTP block	GRK2 aptamer HTS	Scp1 inh	STEP inh	SUMO1-SIM PPI	DNMT1 inh
COc1ccc(NC(=O)c2ccco2)cc1NC(=O)c1ccco1	0	1	-3	-1	5	-1
CCN(CC)c1ccc(NC(=O)CSc2ccsc2[N+](=O)[O-])c(C)c1	2	3	19	5	-6	53*
O=C(O)C(Cc1ccccc1)N1C(=O)/C(=C/C=C/c2ccco2)SC1=S (stereo unspecified)	64*	nt	84*	83*	115*	97*
CCN(CC)CCC12CC(C)OC1=Nc1ccccc1NC2=O (stereo unspecified)	0	nt	nt	-1	0	-2
O=C1c2cccc3c(O)ccc(c23)C(=O)N1Cc1ccccc1	-4	1	-13	-24	-82	68*
CCn1c(SCC(=O)c2ccc(Cl)cc2)nnc1-c1ccoc1C	-1	0	-2	1	39*	0
COc1ccc(-c2csc3nc(C(C)(C)C)oc(=O)c23)cc1OC	-2	1	-12	-4	4	0
C=C(C)CNC(=S)N1CCN(C(c2ccccc2)c2ccccc2)CC1	0	0	-10	0	44*	2
Cc1ccc(NC(=O)CSc2nc(N)cc(=O)[nH]2)cc1S(=O)(=O)N1CCOCC1	-1	0	-2	-2	2	8
CCCNC(=O)c1ccc2c(=O)c(O)c(-c3ccc(C)cc3)[nH]c2c1	0	3	-6	1	-29	15
COc1cc(C#Cc2ccc3cc(CCO)oc(=O)c3c2)cc(OC)c1	0	0	-6	-2	-19	-12
Nc1ccn([C@@H]2O[C@H](C(=O)N[C@H](CO)c3ccccc3)[C@@H](O)[C@H]2O)c(=O)n1	2	nt	nt	0	-1	-2
COc1ccc(/C=C2\SC(=S)N(CCC(=O)N3CCCCC3)C2=O)cc1	1	1	25	4	-11	32
O=C(/C=C/c1ccc([N+](=O)[O-])cc1)Oc1ccc(/C=N/NC(=O)c2ccncc2)cc1	47	0	-7	2	47*	5
Oc1ccc(C[C@@H]2CNCCN2CCc2cc(C(F)(F)F)cc(C(F)(F)F)c2)cc1	-4	0	6	0	-20	-2
CC1(C(=O)NCc2cccs2)Cc2c(-c3ccc4c(c3)OCO4)ccnc2O1 (stereo unspecified)	1	nt	nt	-1	2	1
CC(C(=O)O)N1C(=O)/C(=C/C=C/c2ccco2)SC1=S (stereo unspecified)	78*	98*	79*	99*	100*	83*
OCCNc1c2ccccc2nc2ccccc12	19	1	-8	6	-17	59*
CC(/C=C/c1ccco1)=N/NC(=O)c1ccc(C)nc1	-2	1	-5	-1	-10	3
C/C(=N/NC(=O)c1ccc(Br)o1)c1cccs1	-1	1	-5	0	-14	1
COc1cc(/C=C/CN2CCC(C(=O)NC(c3ccc(F)cc3)c3ccc4ccccc4n3)CC2)ccc1OC(C)=O (stereo unspecified)	0	nt	nt	-2	2	-2
Nc1ncnn1Cc1ccccc1	-1	nt	nt	0	1	3
CC(=O)c1cccc(NC(=O)c2ccc(-c3c(C)noc3C)c3ccoc23)c1	1	nt	nt	-2	10	0
O=C(O)[C@@H]1[C@H]2C[C@H]3c4[nH]c5ccccc5c4CCN3C[C@@H]2CC[C@@H]1O	60*	0	-9	-2	25	21
S=C(NCCCN1CCOCC1)NCCCN1CCOCC1	-7	0	-2	94*	-2	-1
SMILES	LMPTP block	GRK2 aptamer HTS	Scp1 inh	STEP inh	SUMO1-SIM PPI	DNMT1 inh
COc1cc(/C=C(\C#N)C(=O)Nc2cccc(C(=O)O)c2)ccc1OCc1ccc(Cl)cc1	49	0	36	86*	59*	7
CCc1nc2c(OCCOC)cccn2c1N(C)C(=O)Nc1ccccc1OC	-1	nt	nt	-2	3	1
CC(=Cc1ccccc1)C=C1SC(=S)N(CCCC(=O)Nc2ccc(C(=O)O)c(O)c2)C1=O	45	nt	nt	6	-1	71*
O=C1Nc2ccc(Br)cc2/C1=N\N=C\C1=C(N2CCOCC2)C(=C/c2ccccc2)/CC1	3	nt	64*	8	-18	-20
CCN(CCC(=O)O)c1ccccc1	-3	1	2	0	0	-1
CCCS(=O)(=O)NC(=O)C1(C)CCCN(C(=O)c2cc(F)cc(F)c2)C1 (stereo unspecified)	-3	nt	nt	0	0	4
CC(C)c1cc(Cn2c3ccccc3c(=O)n2C(C)Cn2cc(-c3ccccc3)nn2)on1 (stereo unspecified)	-1	nt	nt	nt	1	nt
CCc1nc2ccc(C(=O)Nc3ccc4c(c3)OCC(=O)N4)cn2c1N(C)C(=O)C1CCCCC1	-2	nt	nt	-1	-3	-2
C/C=C/COC(=O)c1[nH]c2c(c1C)C(=O)CC(c1ccco1)C2 (stereo unspecified)	61*	4	52*	0	14	37
CCC(=O)c1ccc(OCC(=O)Nc2nc(-c3cccnc3)cs2)cc1	4	0	39	12	46*	41
O=C(NCCCl)Nc1ccccc1OCCOc1ccccc1NC(=O)NCCCl	-1	0	-7	0	2	-10
O=C(NCc1ccco1)C1CCCN(S(=O)(=O)c2ccc(Br)cc2)C1 (stereo unspecified)	0	2	-4	-2	-3	0
CC(C)CN(C(=O)COC(=O)c1ccc([N+](=O)[O-])s1)c1c(N)n(Cc2ccccc2)c(=O)[nH]c1=O	-1	3	-4	0	-19	56*
COc1ccc(CNCCCn2cnc3c(SC)ncnc32)cc1	-2	nt	nt	-1	3	4
O=c1cc(CSc2nc(NCc3ccccc3)c3ccccc3n2)nc2ccc(Cl)cn12	53*	1	1	0	-15	-2
COc1cc(/C=C2\CCCc3c2nc2ccccc2c3C(=O)O)cc(Br)c1O	-7	0	-8	3	0	0
CC1=C(SCc2ccccc2)C(=O)c2ccccc2C1=O	6	nt	-10	7	21	76*
O=C(C1CCN(S(=O)(=O)c2cccs2)CC1)N1CCCCC1	-1	0	7	1	11	4
C[C@H]1Cn2cnc(C(=O)NCc3ccc(CNC(=O)OC(C)(C)C)cc3)c2C(=O)N1	-1	nt	nt	-3	1	-1
CCCCCCCCCC[n+]1cccc2c3ccccc3ccc21	5	nt	65*	8	-23	13
O=C(CCN=C1NS(=O)(=O)c2ccccc21)OCc1nnc(-c2ccc([N+](=O)[O-])cc2)o1	5	0	-5	0	-30	-4
CC(C)c1ccc(NC(=O)C2Cc3c(-c4ccc(Cl)cc4)ccnc3O2)cc1 (stereo unspecified)	4	nt	nt	0	3	-16
CCN(Cc1ccccc1)C(=O)C1CCN(Cc2ccc(SC)cc2)CC1	-1	0	-5	0	42*	-1
CC(C)(O)C#Cc1ccc(N2C(c3ccsc3)=Cc3ccc(F)cc3C2c2c[nH]c3ccccc23)cc1 (stereo unspecified)	3	nt	nt	nt	-6	nt
